As a reminder, the MIC is the lowest concentration found to suppress growth.

We go through eleven compounds from ChEMBL document CHEMBL1147971, “Evaluation of N-(phenylmethyl)-4-[5-(phenylmethyl)-4,5,6,7-tetrahydro-1H-imidazo[4,5-c]pyridin-4-yl]benzamide inhibitors of Mycobacterium tuberculosis growth” (Bioorg Med Chem Lett, 2007).

Molecules are shown by their SMILES. In brackets after ≈: the same amount, converted by molar mass. Activity calls are given as the source filed them. No cut-off for these calls is given here. Some results are limits rather than exact numbers.

For data set [1], the system named is Mycobacterium tuberculosis. The experiment in a line: Antibacterial activity against Mycobacterium tuberculosis. The data set is classed as functional. In a few lines: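 M. tuberculosis broth cultures grown in 96-well microtitre plates with drug. Growth read indirectly by metabolic reduction of fluorescent Alamar blue. MIC taken as the minimum drug concentration giving 50% inhibition of growth.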

Data set [2] in a line: Permeability across artificial cell membrane. The following applies: for Papp: not told, read-out: permeability. Type of data set: ADME. The procedure, abridged: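 High-throughput artificial membrane assay measuring passive diffusion of compound across a phospholipid monolayer.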
The nature of data set [3]: Cytotoxicity against HEPG2 cells. Type of data set: cell-based. To be noted: human; for cytotoxicity: read-out: Inhibition; for CC50: read-out: TC50 (the source's name).
Another data set concerns Staphylococcus aureus. The experiment in a line: Antibacterial activity against Staphylococcus aureus ATCC 29213. Type of data set: functional, organism-based.
The mark [4] stands for this setting: Mycobacterium tuberculosis, read-out: MIC.

Take `COc1ccc(CNC(=O)c2ccc(C3c4nc[nH]c4CCN3Cc3cccc(Cl)c3Cl)cc2)cc1` (stereo in doubt; 8e): the minimum inhibitory concentration (MIC) in data set [1] (setting [4]) is 32 µM (≈ 16.7 µg/mL).
`COc1ccc(CNC(=O)c2ccc(C3c4nc[nH]c4CCN3Cc3cccc(Cl)c3)cc2)cc1` (stereo in doubt; 9d): in data set [1] (setting [4]), the MIC amounted to 63 µM (≈ 30.7 µg/mL). In data set [2], the Papp amounted to 21 ×10⁻⁶ cm/s.
With `O=C(NCc1ccccc1)c1ccc(C2c3nc[nH]c3CCN2c2ccc3ccccc3c2)cc1` (configuration not stated), the MIC in data set [1] (setting [4]) was 16 µM (≈ 7.34 µg/mL). Further, in data set [3], the cytotoxicity was greater than 20% and the CC50 was greater than 13.2 µM.
In the case of `COc1ccc(CNC(=O)c2ccc(C3c4nc[nH]c4CCN3Cc3cccc(Cl)c3)cc2)cc1` (stereo in doubt; 8f), in data set [3], the cytotoxicity was determined as 25% and the CC50 was greater than 12.8 µM.
Turning to `COc1ccc(CNC(=O)c2ccc(C3c4nc[nH]c4CCN3Cc3cccc(Cl)c3Cl)cc2)cc1` (stereo in doubt; 9a), in data set [2], the Papp is 8 ×10⁻⁶ cm/s.
With `COc1ccc(CNC(=O)c2ccc(C3c4nc[nH]c4CCN3Cc3cccc(Cl)c3)cc2)cc1` (stereo in doubt; 9c), the MIC in data set [1] was determined as 32 µM (≈ 15.6 µg/mL). In data set [2], this compound came in with a permeability of 21 ×10⁻⁶ cm/s.
As to `O=C(NCc1ccccc1)c1ccc(C2c3nc[nH]c3CCN2Cc2cccc(Cl)c2Cl)cc1` (configuration not stated), the MIC in data set [1] (setting [4]) was found to be 32 µM (≈ 15.7 µg/mL).
Take `COc1ccc(CNC(=O)c2ccc(C3c4nc[nH]c4CCN3c3ccc4ccccc4c3)cc2)cc1` (configuration not stated): the MIC in data set [1] (setting [4]) was 32 µM (≈ 15.6 µg/mL). In addition, in data set [3], the cytotoxicity came out at 25% and the CC50 is greater than 12.4 µM.
On to `O=C(NCc1ccccc1)c1ccc(C2c3nc[nH]c3CCN2Cc2cccc(Cl)c2)cc1` (configuration not stated), for which the MIC in data set [1] (setting [4]) was determined as 32 µM (≈ 14.6 µg/mL).
`COc1ccc(CNC(=O)c2ccc(C3c4nc[nH]c4CCN3Cc3cc(OC)c(OC)cc3OC)cc2)cc1` (configuration not stated): the result in the data set with Staphylococcus aureus was Active. Further, in data set [1] (setting [4]), the MIC was found to be 63 µM (≈ 34.2 µg/mL). In data set [3], the cytotoxicity was determined as 20% and the CC50 was greater than 11.5 µM.
Take `COc1ccc(CNC(=O)c2ccc(C3c4nc[nH]c4CCN3Cc3cccc(Cl)c3Cl)cc2)cc1` (stereo in doubt; 9b): in data set [1], the MIC was 63 µM (≈ 32.9 µg/mL). In data set [2], this compound gave a permeability of 8 ×10⁻⁶ cm/s.
